This note sets out measurements from ChEMBL document CHEMBL5647689, “Functional role and therapeutic potential of the pim-1 kinase in colon carcinoma” (Neoplasia, 2013).

One data set relates to LS174T. Put plainly: Antiproliferative activity against siRNA-mediated Pim-1 knockout human LS174T cells assessed as reduction in cell viability measured after 72 hrs. The data set is classed as functional, cell-based. The settings on record: dose 0.13-130 µM. In short, it runs like this: (§1)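 HCT-116 (1 x 10^3/well) or LS174T (3 x 10^3/well) cells were grown in IMDM/10% FCS at 37°C, 5% CO2. The medium was replaced with IMDM/10% FCS containing the inhibitor at the indicated concentrations, and cells were kept 72 h at 37°C. Inhibitor stock was 20 mg/ml in DMSO, diluted in PBS or medium.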

Data set [1] has as its system HCT-116. Put plainly: Antiproliferative activity against siRNA-mediated Pim-1 knockout human HCT-116 cells assessed as reduction in cell viability measured after 72 hrs. In kind it is functional, cell-based. The settings on record: dose 0.066-66 µM. In short, it runs like this: as §1
In data set [2] the test system is HCT-116. Briefly: Downregulation of p-p21 levels in human HCT-116 cells at 2 uM incubated for 24 hrs by Western blotting analysis. In kind it is functional, cell-based. In short, it runs like this:
(§2)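 HCT-116 lysates were made on ice in PBS with 1 mM EDTA, 1% NP-40, protease and phosphatase inhibitors, then sonicated and cleared by centrifugation. Protein was measured by DC assay. 40 µg ran on 10% SDS-PAGE and went onto PVDF (0.45 µm). Blocking used 5% milk/TBST; primary antibodies ran overnight at 4°C, then HRP secondaries for 1 h. Detection was ECL with densitometric quantitation of scanned bands.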
A general note: A western blot detects proteins with antibodies after separation by electrophoresis.

Data set [3] has as its system HCT-116. Briefly: Induction of apoptosis in siRNA-mediated Pim-1 knockout human HCT-116 cells assessed as increase in caspase 3/7 activity at 0.7 uM incubated for 72 hrs by Caspase-Glo 3/7 reagent based microplate reader analysis. The data set is classed as functional, cell-based. In short, it runs like this: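 HCT-116 cells (1 x 10^3/well) were exposed to the inhibitor in IMDM/10% FCS for 72 h at 37°C. Caspase-3/7 was read by Caspase-Glo 3/7: substrate diluted 1:5 in serum-free medium, 1 h at room temperature in the dark, then luminescence. A WST-1 assay run in parallel on the same plate normalized for cell density.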

Data set [4] relates to HCT-116. Briefly: Downregulation of E-cadherin levels in human HCT-116 cells at 2 uM incubated for 24 hrs by Western blotting analysis. The data set is classed as functional, cell-based. In short, it runs like this: as §2
In data set [5] the test system is HCT-116. Put plainly: Downregulation of pim-1 levels in human HCT-116 cells at 2 uM incubated for 24 hrs by Western blotting analysis. The data set is classed as functional, cell-based. In short, it runs like this: as §2
For data set [6], the system named is HCT-116. Briefly: Downregulation of c-Myc levels in human HCT-116 cells at 2 uM incubated for 24 hrs by Western blotting analysis. The data set is classed as functional, cell-based. In a few lines: as §2
The subject of data set [7] is HCT-116. Put plainly: Downregulation of p-STAT3 levels at serine 727 residue in human HCT-116 cells at 2 uM incubated for 24 hrs by Western blotting analysis. The data set is classed as functional, cell-based. In a few lines: as §2
A short description of data set [8]: Toxicity in athymic nude mouse xenografted with human HCT-116 cells assessed as behavioural changes in at 70 mg/kg, ip administered twice a week measured after 14 days. The settings on record: in vivo, 336 h, time 14 day. In kind it is organism-based. For orientation: Xenograft models place foreign cells or tissue in a host animal.
Data set [9] deals with HCT-116. Put plainly: cells. The settings on record: Homo sapiens, HCT-116, 72 h.
The test system of data set [10] is HCT-116. Put plainly: cells. The settings on record: Homo sapiens, HCT-116, 72 h. This is another data set of the same source.
The nature of data set [11]: Toxicity in athymic nude mouse xenografted with human HCT-116 cells assessed as change in body weight at 40 mg/kg, ip administered twice a week measured after 14 days. In kind it is organism-based. The settings on record: in vivo, 336 h, time 14 day.
In data set [12] the test system is HCT-116. Briefly: Synergistic antitumor activity against PEI complexed siRNA treated human HCT-116 cells xenografted in athymic nude mouse assessed as tumor growth inhibition at 40 mg/kg, ip administered on day 3 to 4 measured after 14 days. The data set is classed as functional. The settings on record: HCT-116, 336 h, time 14 day, read-out: TGI.
For data set [13], the system named is HCT-116. Briefly: Induction of apoptosis in human HCT-116 cells assessed as fold increase in caspase 3/7 activity incubated for 72 hrs by Caspase-Glo 3/7 reagent based microplate reader analysis. In kind it is functional.
Data set [14] deals with HCT-116. Put plainly: Synergistic antitumor activity against PEI complexed siRNA-mediated Pim-1 knockout human HCT-116 cells xenografted in athymic nude mouse assessed as tumor growth inhibition at 40 mg/kg, ip administered on day 3 to 4 measured after 14 days. In kind it is functional. The settings on record: HCT-116, 336 h, time 14 day, read-out: TGI.
For data set [15], the system named is HCT-116. Put plainly: Induction of apoptosis in siRNA-mediated Pim-1 knockout human HCT-116 cells assessed as fold increase in caspase 3/7 activity incubated for 72 hrs by Caspase-Glo 3/7 reagent based microplate reader analysis. The data set is classed as functional. In short, it runs like this:
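HCT-116 cells, 5 x 10^2 per well, transfected with 20 nM siPim-1 […], held 72 h at 37°C. Caspase substrate diluted 1:5 in serum-free medium added for 1 h at room temperature in the dark; luminescence read. Signal normalized to a parallel WST-1 assay on the same plate. Means ± SEM.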

The test system of data set [16] is HCT-116. Put plainly: Antitumor activity against PEI complexed siRNA-mediated Pim-1 knockout human HCT-116 cells xenografted in athymic nude mouse assessed as increase in pim-1 levels in tumor at 40 to 70 mg/kg, ip administered on day 3 to 4 measured after 14 days by immunohistochemical staining based analysis. In kind it is functional, organism-based. The settings on record: dose 40-70 mg/kg, time 14.0 day. In short, it runs like this:
(§3)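 Nude mice (Foxn1nu, 6–8 weeks) carried s.c. HCT-116 flank tumours (1.5 x 10^6 cells) and were randomized at 40–50 mm3, n = 12 tumours/group. PEI F25-LMW-complexed siRNA (Pim-1 or control) was given at 10 µg i.p. every 2–3 days; 70 or 40 mg/kg in PBS was given i.p. every 3–4 days. Paraffin tumour sections were stained for Pim-1 and ranked 0–4.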

In data set [17] the test system is HCT-116. Briefly: Synergistic antitumor activity against PEI complexed siRNA-mediated Pim-1 knockout human HCT-116 cells xenografted in athymic nude mouse assessed as tumor growth inhibition at 70 mg/kg, ip administered on day 3 to 4 measured after 14 days. In kind it is functional. The settings on record: HCT-116, 336 h, time 14 day, read-out: TGI.
The test system of data set [18] is HCT-116. Put plainly: Antitumor activity against PEI complexed siRNA-mediated luciferase knockout human HCT-116 cells xenografted in athymic nude mouse assessed as increase in pim-1 levels in tumor at 40 to 70 mg/kg, ip administered on day 3 to 4 measured after 14 days by immunohistochemical staining based analysis. The settings on record: dose 40-70 mg/kg, time 14.0 day. In kind it is functional, organism-based. In a few lines:
as §3

A short description of data set [19]: Toxicity in athymic nude mouse xenografted with human HCT-116 cells assessed as behavioural changes in at 40 mg/kg, ip administered twice a week measured after 14 days. The data set is classed as organism-based. The settings on record: in vivo, 336 h, time 14 day.
Data set [20] deals with HCT-116. Briefly: Synergistic antitumor activity against human HCT-116 cells xenografted in athymic nude mouse assessed as tumor growth inhibition at 70 mg/kg, ip administered on day 3 to 4 measured after 14 days. In kind it is functional. The settings on record: HCT-116, 336 h, time 14 day, read-out: TGI.
Data set [21] can be described thus: Toxicity in athymic nude mouse xenografted with human HCT-116 cells assessed as change in body weight at 70 mg/kg, ip administered twice a week measured after 14 days. The settings on record: in vivo, 336 h, time 14 day. The data set is classed as organism-based.
The test system of data set [22] is HCT-116. Put plainly: Synergistic antitumor activity against PEI complexed siRNA-mediated luciferase knockout human HCT-116 cells xenografted in athymic nude mouse assessed as tumor growth inhibition at 70 mg/kg, ip administered on day 3 to 4 measured after 14 days. In kind it is functional. The settings on record: HCT-116, 336 h, time 14 day, read-out: TGI.
The nature of data set [23]: Downregulation of miR-15b expression in human HCT-116 cells at 3 uM incubated for 24 hrs by […] analysis. The data set is classed as functional.
For data set [24], the system named is HCT-116. Briefly: Induction of miR-15b mediated pim-1 expression in human HCT-116 cells assessed as increase in luciferase activity at 3 uM incubated for 72 hrs by luminometer analysis. The data set is classed as functional, cell-based. In a few lines: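 HCT-116 cells (3 x 10^4 per 24-well well) co-transfected via PEI F25-LMW with 125 ng pGL3 luciferase reporter carrying Pim-1 3′UTR, intact or miR-15b-seed-mutated. After 48 h, 1 or 3 µM in IMDM/10% FCS was added for 24 h at 37°C. Lysate was mixed with luciferase substrate and read on a luminometer.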

Data set [25] has as its system HCT-116. Briefly: Antiproliferative activity against siRNA-mediated Pim-1 knockout human HCT-116 cells assessed as increase in pim-1 mRNA levels measured after 24 hrs by q-PCR analysis. In kind it is functional, cell-based. The settings on record: dose 1-3 µM. In a few lines:
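HCT-116 cells seeded at 3.5 x 10^5 per six-well well under standard conditions, then exposed 24 h at 37°C to 1 or 3 µM in IMDM/10% FCS. Total RNA was extracted by phenol/chloroform, and Pim-1 mRNA was measured by SYBR Green qPCR run in parallel with actin. Levels were expressed as 2^CP(target)/2^CP(actin).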

SMILES strings stand for the structures. Active and inactive are the calls of the source. No cut-off for these calls is given here.

With `Cn1c2c(c3ccc(Cl)c(Cl)c31)C(C#N)C1(CCNCC1)NC2=O` (stereo unspecified), the Activity result in the data set with LS174T and in the data set on HCT-116 [1] was “Dose-Dependent Effect” throughout. The outcome in the data set on HCT-116 [2], with HCT-116 [3], in the data set with HCT-116 [4], in the data set with HCT-116 [5], in the data set on HCT-116 [6] and with HCT-116 [7] was Active.
Usually IC50 stands for the midpoint of a concentration-inhibition curve. Lower therefore signals greater potency. Regarding `O=c1[nH]cc(F)c(=O)[nH]1` [FLUOROURACIL], the Activity entry in data set [8] is “Toxic”; in data set [11], “Non-Toxic”; in data set [19], “Non-Toxic”; in data set [21], “Toxic”; in data set [23] it was 40%; in the data set with HCT-116 [25], “Dose-Dependent Effect”. In addition, the IC50 in the data set with HCT-116 [9] was 10.1 µM; in the data set with HCT-116 [10], 3.2 µM. Besides, the inhibition in vivo at 40 mg/kg with HCT-116 [12] was approximately 20%; in the data set with HCT-116 [14], approximately 60%. Also, the “fold change (FC)” value is on record as approximately 1.7 in the data set with HCT-116 [13] and 1.4 in the data set on HCT-116 [15]. For the same compound, the result in the data set with HCT-116 [16], in the data set on HCT-116 [18] and in the data set with HCT-116 [24] was Active. Further, the inhibition in vivo at 70 mg/kg in the data set with HCT-116 [17] is approximately 30%; in the data set on HCT-116 [20], approximately 40%; with HCT-116 [22] it was approximately 30%.
